Only some compounds are listed: those with a hit (about 2.3% of all), similar ones and a draw of the others.
TRPC6 act – activators of mouse TRPC6 channel. HEK293-TRPC6 membrane potential dye fluorescence; hits give high values. B-score at 10 µM. 310,000 tested, 0.13% active. AID 2550;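 active = B-score of the integrated fluorescence ratio above library mean plus 3 SD, and starting fluorescence ratio within library mean plus 5 SD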;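 note: higher score means more depolarization so channel activation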
TRPC6 inh – blocks the mouse TRPC6 cation channel; Q61143; HEK293-TRPC6, membrane potential dye, ACh-evoked depolarization; hits give low values; B-score at 10 µM; 310,000 tested, 1.1% active; AID 2553;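 active = B-score under library mean minus 3 SD, initial fluorescence not abnormally high, positive integrated signal ratio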;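 note: B-score derived from integrated fluorescence ratio over the kinetic read; more negative B-score means stronger inhibition of depolarization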
TRPC4 block – blocks the mouse TRPC4 cation channel | HEK293 TRPC4beta/mu-opioid, DAMGO-evoked Fluo4 calcium flux; hits give low values | B-score at 10 µM | 300,000 tested, 0.39% active | AID 2247;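 active = B-score over 3 SD under the library average, no early fluorescence shift, positive overall ratio signal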
Target sequence (Q9QUQ5 whole entry, looked up): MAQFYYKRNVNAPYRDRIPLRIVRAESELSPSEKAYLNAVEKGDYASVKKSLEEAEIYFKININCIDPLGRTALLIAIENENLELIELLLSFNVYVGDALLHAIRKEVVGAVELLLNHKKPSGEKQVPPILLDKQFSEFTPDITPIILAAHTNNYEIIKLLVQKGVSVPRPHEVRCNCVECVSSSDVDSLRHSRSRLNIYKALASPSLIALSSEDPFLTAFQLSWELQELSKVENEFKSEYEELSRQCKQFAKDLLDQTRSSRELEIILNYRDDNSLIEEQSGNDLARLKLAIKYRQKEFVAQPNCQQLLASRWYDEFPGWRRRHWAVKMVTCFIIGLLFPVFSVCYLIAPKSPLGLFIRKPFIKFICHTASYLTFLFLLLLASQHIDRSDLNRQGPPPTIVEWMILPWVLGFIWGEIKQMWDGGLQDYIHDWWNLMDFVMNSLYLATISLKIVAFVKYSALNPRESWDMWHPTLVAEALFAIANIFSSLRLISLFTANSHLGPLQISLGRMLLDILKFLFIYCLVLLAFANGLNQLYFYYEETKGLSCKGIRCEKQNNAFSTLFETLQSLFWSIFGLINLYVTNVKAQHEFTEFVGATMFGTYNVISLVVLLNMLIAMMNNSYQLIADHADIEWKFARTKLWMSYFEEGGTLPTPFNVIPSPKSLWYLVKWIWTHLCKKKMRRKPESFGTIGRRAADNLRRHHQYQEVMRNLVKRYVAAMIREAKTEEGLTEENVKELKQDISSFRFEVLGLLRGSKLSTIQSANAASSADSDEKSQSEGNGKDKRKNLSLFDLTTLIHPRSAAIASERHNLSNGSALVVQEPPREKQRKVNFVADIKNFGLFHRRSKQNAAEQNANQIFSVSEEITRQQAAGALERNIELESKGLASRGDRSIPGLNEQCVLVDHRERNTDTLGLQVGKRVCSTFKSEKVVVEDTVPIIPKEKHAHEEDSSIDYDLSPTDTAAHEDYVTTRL
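Signal: kinetic Fluo4 fluorescence imaging of calcium influx. Material: stable TRPC4beta/mu-opioid receptor HEK293 cells. Probe or stimulus: DAMGO in two steps, submaximal then maximal.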
TRPC4 PAM – allosteric potentiators of mouse TRPC4 channel | HEK293 TRPC4beta/mu-opioid, DAMGO EC20, Fluo-4 Ca2+ flux; hits give high values | 310,000 tested, 0.42% active | B-score at 10 µM;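 active = B-score of calcium response area above 5 SD of library B-scores, with initial fluorescence ratio within 5 SD of library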
TRPC4 agonist – opens the mouse TRPC4 cation channel; 310,000 tested, 0.49% active; Q9QUQ5; HEK293 TRPC4beta/mu-opioid, Fluo4 calcium fluorescence; hits give high values; B-score at 10 µM;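 active = B-score above 5 SD of library B-scores, and initial fluorescence ratio not above library mean plus 5 SD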;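 note: positive B-score marks a calcium rise read as TRPC4 activation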
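Incubation: 45 min room-temperature Fluo4 loading, 110 s read / System: HEK293 cells stably co-expressing mouse TRPC4beta and mu-opioid receptor / Signal: Fluo4 fluorescence, kinetic / Control set: buffer (low) and maximal DAMGO (high) / Measure: integrated baseline-normalised fluorescence ratio, converted to per-well B score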
TRPC4 spec 2 – mouse TRPC4 off-target activity of TRPC6 inhibitors, second screen; HEK293 TRPC4/MOR, membrane potential dye fluorescence; channel activated by saturating DAMGO dose; inhibition, % at 10 µM; AID 2776; shares compounds with TRPC6 inh; 920 tested, 42% active;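 active = compounds whose fluorescence signal differed from control wells by over 3 SD, either direction, in both duplicate plates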
TRPC4 spec – tests whether TRPC6 inhibitors also affect mouse TRPC4; shares compounds with TRPC6 inh; AID 2777; 920 tested, 61% active; HEK293 TRPC4/mu-opioid, membrane potential fluorescence; activity change, negative = inhibition, % at 10 µM;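 active = rise or fall in signal beyond 3 SD of buffer-only wells in both replicate plates, either sign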;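 note: integrated kinetic ratio of fluorescence range over baseline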
HEK293 MPD ctr 2-1 – second check of TRPC6 inhibitor effects in parental HEK293 cells; parental HEK293 membrane potential dye fluorescence; maximal acetylcholine challenge after compound addition; signal change vs control, % at 10 µM; shares compounds with TRPC6 inh; 920 tested, 31% active;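 active = membrane potential signal moving either way by over 3 SD of the maximum-effect control, in both duplicate plates, meaning non-specific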
HEK293 MPD ctr-1 – checks TRPC6 inhibitor effects in parental HEK293 cells; shares compounds with TRPC6 inh; parental HEK293 membrane potential dye fluorescence; membrane potential signal change, % at 10 µM; 920 tested, 60% active;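 active = membrane potential signal shifting up or down by more than 3 SD of buffer-only wells, on both duplicate plates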
HEK293 MPD ctr-2 – checks TRPC6 modulator effects in parental HEK293 cells | membrane potential signal change, % at 10 µM | AID 488924 | membrane potential dye fluorescence | 2,400 tested, 51% active | shares compounds with TRPC6 inh;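 active = membrane potential signal moves up or down beyond 5 SD from buffer-only wells, on both duplicate plates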
HEK293 MPD ctr 2-2 – parental HEK293 nonspecific activity of TRPC6 modulators, second screen; 2,400 tested, 14% active; AID 488926; shares compounds with TRPC6 inh; membrane potential dye fluorescence; after compound, maximal acetylcholine stimulation; inhibition, % at 10 µM;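 active = membrane potential signal drops by more than 5 SD from the mean control signal, in both duplicate plates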
TRPC4/MOR mod – selectivity of TRPC6 modulators against mouse TRPC4; shares compounds with TRPC6 inh; percent change from control (negative = decrease, positive = increase), % at 10 µM; HEK293 TRPC4/mu-opioid, membrane potential fluorescence; 2,400 tested, 69% active;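 active = membrane potential signal moved up or down beyond 5 SD of buffer control wells, in both duplicate plates, actives on both sides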
TRPC4/MOR inh 2 – second selectivity test of TRPC6 modulators against mouse TRPC4. inhibition, % at 10 µM. 2,400 tested, 55% active. shares compounds with TRPC6 inh. HEK293 TRPC4/mu-opioid, membrane potential dye fluorescence; stimulated with maximal-effect DAMGO. AID 488928;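 active = drop in membrane potential signal beyond 5 SD of the control wells in both duplicate plates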;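 note: TRPC4 counter screen for TRPC6 hits run under conditions tuned for TRPC6 not TRPC4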
TRPC6 block conf – mouse TRPC6 inhibitor confirmation; shares compounds with TRPC6 inh; HEK293-TRPC6, membrane potential dye, ACh-evoked depolarization; inhibition, % at 10 µM; 3,300 tested, 43% active;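 active = fluorescence ratio falls more than 5 SD below the full-stimulation control mean, in both duplicate runs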;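 note: integrated fluorescence ratio of peak minus minimum over baseline after agonist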
TRPC6 act conf – confirmation of mouse TRPC6 activators; shares compounds with TRPC6 inh; HEK293-TRPC6 membrane potential dye fluorescence, FDSS; activation, % at 10 µM; 2,800 tested, 11% active;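 active = ratio signal rise beyond 5 SD above unstimulated control wells' mean, seen in both duplicate runs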
Of the large screens only hits and unclear results are named; the others gave an inactive call (follow-up assays come after a bar, where shown).

CC1CCN(c2nc3ccc(C(=O)N4CCN(Cc5ccccc5)CC4)cc3s2)CC1	none
CC(=O)c1ccc(NC(=O)CNCC(c2ccccc2)N(C)C)cc1 (stereo not given)	none
CCOC(=O)C1=NN(C(=O)c2ccc(OC)cc2)C(O)(c2ccc(Cl)cc2)C1 (stereo not given)	TRPC6 act 16.9, TRPC4 agonist 70 | HEK293 MPD ctr-2 344.5% | HEK293 MPD ctr 2-2 inactive | TRPC4/MOR mod 75.5% | TRPC4/MOR inh 2 inactive | TRPC6 act conf 209.0%
COCCOC(=O)c1nccnc1C(=O)Nc1ccc(S(=O)(=O)N2CCOCC2)cc1	TRPC6 inh -6.2 | HEK293 MPD ctr-2 inactive | HEK293 MPD ctr 2-2 inactive | TRPC4/MOR mod inactive | TRPC4/MOR inh 2 inactive | TRPC6 block conf inactive | TRPC6 act conf inactive
COc1cccc(CN2CCNC(=O)C2CC(=O)N(C)Cc2cnccn2)c1OC (stereo not given)	none
COc1ccccc1OCC(O)Cn1c(=N)n(Cc2ccccc2)c2ccccc21 (stereo not given)	TRPC6 inh -6.4 | HEK293 MPD ctr-2 122% | HEK293 MPD ctr 2-2 inactive | TRPC4/MOR mod 46% | TRPC4/MOR inh 2 102% | TRPC6 block conf 52%
CC(=O)c1cccc(NC(=O)c2ccccc2N(Cc2ccccc2)S(C)(=O)=O)c1	none
CCCOc1ccccc1NS(=O)(=O)c1ccc2[nH]c(=O)[nH]c2c1	none
COc1ccc(NC(=O)COc2ccccc2C(=O)NCC(c2ccccc2)N(C)C)cc1Cl (stereo not given)	TRPC6 inh -5.26, TRPC4 agonist 45 | HEK293 MPD ctr-2 inactive | HEK293 MPD ctr 2-2 inactive | TRPC4/MOR mod inactive | TRPC4/MOR inh 2 85.5% | TRPC6 block conf 48.0% | TRPC6 act conf inactive
COc1ccc(/C=C/c2cc(C(F)(F)F)[nH]c(=O)n2)cc1OC	TRPC6 inh -5.9 | HEK293 MPD ctr-2 -180% | HEK293 MPD ctr 2-2 inactive | TRPC4/MOR mod -34% | TRPC4/MOR inh 2 inactive | TRPC6 block conf inactive | TRPC6 act conf inactive
CCOC(=O)C1=C(C)N=c2s/c(=C/c3ccc(OCC(=O)O)cc3)c(=O)n2C1c1ccc(OC)cc1OC (stereo not given)	TRPC6 act 16 | HEK293 MPD ctr-2 active | HEK293 MPD ctr 2-2 inactive | TRPC4/MOR mod 62% | TRPC4/MOR inh 2 inactive | TRPC6 block conf inactive | TRPC6 act conf 132%
Cc1[nH][nH]c(=O)c1C=NCc1ccc(Cl)cc1	none
O=[N+]([O-])c1ccc(NC(=S)NCCc2ccc(F)cc2)cc1	TRPC6 inh -5.3 | HEK293 MPD ctr-2 inactive | HEK293 MPD ctr 2-2 inactive | TRPC4/MOR mod inactive | TRPC4/MOR inh 2 62% | TRPC6 block conf inactive | TRPC6 act conf inactive
O=C(c1ccco1)N1CCCC(c2nc3c(nnn3Cc3ccc(Cl)cc3Cl)c(=O)[nH]2)C1 (stereo not given)	none
